Laboratory results reported in ChEMBL document CHEMBL4428136, “Cell Active Hydroxylactam Inhibitors of Human Lactate Dehydrogenase with Oral Bioavailability in Mice” (ACS Med Chem Lett, 2016).

How the values were obtained:
[1] = Half life in CD-1 mouse at 1 mg/kg, iv administered as bolus by LC-MS/MS analysis; format: ADME, organism-based; details: in vivo
[2] = Protein binding in CD-1 mouse plasma; format: ADME, cell-free; details: read-out: PPB (converted)
[3] = Oral bioavailability in CD-1 mouse at 5 mg/kg; format: ADME, organism-based; details: in vivo
In short: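 Bioavailability was derived from paired intravenous and oral administration in mice, with the oral dose at 5 mg/kg.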

[4] = Volume of distribution at steady state in CD-1 mouse at 1 mg/kg, iv administered as bolus by LC-MS/MS analysis; format: ADME, organism-based; details: in vivo, read-out: Vdss
[5] = AUC in CD-1 mouse at 100 mg/kg, po administered as suspension by LC-MS/MS analysis; format: ADME, organism-based; details: in vivo
[6] = AUC in CD-1 mouse at 50 mg/kg, po administered as suspension by LC-MS/MS analysis; format: ADME, organism-based; details: in vivo
[7] = Cmax in CD-1 mouse at 5 mg/kg, po administered as suspension by LC-MS/MS analysis; format: ADME, organism-based; parameters: dose 5 mg/kg, route oral; details: in vivo
[8] = Cmax in CD-1 mouse at 50 mg/kg, po administered as suspension by LC-MS/MS analysis; format: ADME, organism-based; parameters: dose 50 mg/kg, route oral; details: in vivo
[9] = Cmax in CD-1 mouse at 100 mg/kg, po administered as suspension by LC-MS/MS analysis; format: ADME, organism-based; parameters: dose 100 mg/kg, route oral; details: in vivo
[10] = Apparent permeability across apical to basolateral side in MDCK cells; format: ADME, cell-based, Canis lupus familiaris; details: dog
[11] = AUC in CD-1 mouse at 5 mg/kg, po administered as suspension by LC-MS/MS analysis; format: ADME, organism-based; details: in vivo
[12] = Cmax in CD-1 mouse at 1 mg/kg, iv administered as bolus by LC-MS/MS analysis; format: ADME, organism-based; parameters: dose 1 mg/kg, route intravenous; details: in vivo
[13] = AUC in CD-1 mouse at 1 mg/kg, iv administered as bolus by LC-MS/MS analysis; format: ADME, organism-based; details: in vivo
[14] = Cmax in CD-1 mouse at 200 mg/kg, po administered as suspension by LC-MS/MS analysis; format: ADME, organism-based; parameters: dose 200 mg/kg, route oral; details: in vivo
[15] = AUC in CD-1 mouse at 200 mg/kg, po administered as suspension by LC-MS/MS analysis; format: ADME, organism-based; details: in vivo
[16] = Plasma clearance in CD-1 mouse at 1 mg/kg, iv administered as bolus by LC-MS/MS analysis; format: ADME, organism-based
[17] = Lipophilicity, log D of the compound at pH 7.4 by high throughput method; format: physicochemical; details: buffer
[18] = target: L-lactate dehydrogenase B chain (Homo sapiens, UniProt P07195); assay: Inhibition of human recombinant carboxy-terminal His-tagged LDHB by UV endpoint assay
Chain of L-lactate dehydrogenase B chain (P07195 whole entry): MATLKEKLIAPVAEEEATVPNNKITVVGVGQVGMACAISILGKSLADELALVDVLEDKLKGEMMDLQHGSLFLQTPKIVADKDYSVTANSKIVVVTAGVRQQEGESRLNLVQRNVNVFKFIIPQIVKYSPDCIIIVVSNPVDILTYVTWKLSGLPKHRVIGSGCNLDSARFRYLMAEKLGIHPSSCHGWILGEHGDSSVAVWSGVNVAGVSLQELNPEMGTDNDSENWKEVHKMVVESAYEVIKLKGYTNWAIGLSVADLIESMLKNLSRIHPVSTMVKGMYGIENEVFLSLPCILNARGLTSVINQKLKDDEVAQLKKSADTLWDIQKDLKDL

Structure (SMILES) | Papp A→B [10] | logD [17] | IC50 [18] | also measured
O=C1N[C@](c2ccc(N3CCOCC3)cc2)(c2ccsc2)CC(O)=C1Sc1ccccc1Cl | 3.4 ×10⁻⁶ cm/s | 0.6 | – | half-life [1]: 1 h; fraction unbound [2]: 0.009; bioavailability [3]: 70%; Vd [4]: 1.4 L/kg; AUC [5]: 250 µM·h; AUC [6]: 125 µM·h; Cmax [7]: 1.7 µM; Cmax [8]: 60.7 µM; Cmax [9]: 224 µM; AUC [11]: 5.1 µM·h; Cmax [12]: 2.5 µM; AUC [13]: 1.5 µM·h; Cmax [14]: 440 µM; AUC [15]: 403 µM·h; clearance [16]: 21.1 mL/min/kg
COc1ccc(C2(c3ccsc3)CC(O)=C(Sc3ccccc3Cl)C(=O)N2)cc1 (stereo not given) | – | – | 210 nM | –
O=C1NC(c2ccsc2)(c2ccccn2)CC(O)=C1Sc1ccccc1Cl (stereo not given) | – | – | > 10000 nM | –
O=C1NC(c2ccccc2)(c2cscn2)CC(O)=C1Sc1ccccc1Cl (stereo not given) | – | – | 2300 nM | –
N#CC1CCN(c2ccc(C3(c4ccsc4)CC(O)=C(Sc4ccccc4Cl)C(=O)N3)cc2)CC1 (stereo not given) | – | 0.8 | – | –
O=C1NC(c2ccsc2)(c2ccccc2F)CC(O)=C1Sc1ccccc1Cl (stereo not given) | – | – | 1800 nM | –
N#Cc1ccc(C2(c3ccsc3)CC(O)=C(Sc3ccccc3Cl)C(=O)N2)cc1 (stereo not given) | – | – | 1100 nM | –
O=C1NC(c2ccccc2)(c2ccsc2)CC(O)=C1Sc1ccccc1Cl (stereo not given) | 7.4 ×10⁻⁶ cm/s | 0.8 | – | –
CC1CN(c2ccc(C3(c4ccsc4)CC(O)=C(Sc4ccccc4Cl)C(=O)N3)cc2)CC(C)O1 (stereo not given) | 6 ×10⁻⁶ cm/s | 1.3 | – | fraction unbound [2]: < 0.001
O=C1NC(c2ccc(N3CCOCC3=O)cc2)(c2ccsc2)CC(O)=C1Sc1ccccc1Cl (stereo not given) | – | 0.4 | – | –
CC1(C)CN(c2ccc(C3(c4ccsc4)CC(O)=C(Sc4ccccc4Cl)C(=O)N3)cc2)CCO1 (stereo not given) | – | 1.3 | – | –
O=C1NC(c2ccc(N3CCC4(CC3)COC4)cc2)(c2ccsc2)CC(O)=C1Sc1ccccc1Cl (stereo not given) | – | 0.7 | – | –
O=C1NC(c2ccccc2)(c2ccccc2)CC(O)=C1Sc1ccccc1Cl | 9.4 ×10⁻⁶ cm/s | 1.4 | 2200 nM | fraction unbound [2]: 0.007
COC1CCN(c2ccc(C3(c4ccsc4)CC(O)=C(Sc4ccccc4Cl)C(=O)N3)cc2)CC1 (racemic) | – | 1.2 | – | –
O=C1NC(c2ccc(N3CCCCC3)cc2)(c2ccsc2)CC(O)=C1Sc1ccccc1Cl (racemic) | 1.7 ×10⁻⁶ cm/s | 2.1 | – | fraction unbound [2]: < 0.001
O=C1NC(c2ccsc2)(c2cccc(NC3CCOCC3)c2)CC(O)=C1Sc1ccccc1Cl (racemic) | 0.5 ×10⁻⁶ cm/s | -0.3 | – | –
O=C1NC(c2ccsc2)(c2cccc(Nc3ccc(F)cc3)c2)CC(O)=C1Sc1ccccc1Cl (racemic) | 1 ×10⁻⁶ cm/s | 2.4 | – | fraction unbound [2]: < 0.001
O=C1NC(c2ccc(C3CCCCC3)cc2)(c2ccsc2)CC(O)=C1Sc1ccccc1Cl (racemic) | – | 3.5 | – | –
